Assay results taken from publication PMC4100325 (Journal of toxicology and environmental health. Part A, 2014).

Assays:
[1] = tested on: lipid peroxidation (LP) in the livers of mice; assay: lipid peroxidation; assay type: in vivo, B6C3F1 male mice; settings: for slope of regression LP vs Dose: LP as nmoles TBARS/mg protein, dose mg/kg/day; for effect on LP in livers: gavage daily for 13 weeks; for intercept of regression LP vs Dose: regression analysis
Summary of the method: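 Mice (6/group) received daily gavage of test compound (pH 7 aqueous) for 13 weeks and were killed 24 hr post-dose. A 10% w/v liver homogenate in Tris-KCl (pH 7.4) was mixed with 1% phosphoric acid, 0.6% thiobarbituric acid and butylated hydroxyanisole, then heated at 100°C for 45 min. TBARS were extracted into n-butanol and read at 535 nm (ε 1.556 × 10^5 M−1 cm−1), normalised to Lowry protein. Means ± S.D. are reported; regression was against dose.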

[2] = tested on: superoxide anion (SA) production in the livers of mice; assay: superoxide anion; assay type: in vivo, B6C3F1 male mice; settings: for slope of regression SA vs Dose: SA as nmoles cytochrome c reduced/ min/ mg protein, dose mg/kg/day; for effect on SA production in livers: gavage daily for 13 weeks
Summary of the method: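 After 13 weeks of daily gavage (test compound, aqueous pH 7; 6 mice/group), liver was homogenised 10% w/v in Tris-KCl, pH 7.4. Homogenate was incubated with 45 nmol cytochrome c in PBS, pH 7.2, for 15 min at 37°C. The reaction was stopped on ice and centrifuged, and the supernatant was read at 550 nm. Values were converted with ε 2.1 × 10^4 M−1 cm−1 to nmol reduced/min/mg Lowry protein; regression was against dose.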

[3] = 410 mg DCA/kg/day, subchronic studies; ref Hassoun et al, 2010a; cited from earlier work
[4] = liver/body weight ratio after subchronic gavage exposure; assay type: in vivo, B6C3F1 male mice; settings: mean ± SD
Summary of the method: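 Male B6C3F1 mice arrived at 6 weeks (~20 g) and were given test compound or water vehicle (pH 7) by daily gavage for 13 weeks, 6/group. Body weights were taken weekly. Animals were killed 24 hr after the last dose (CO2, cervical dislocation) and livers were weighed. Data are means ± S.D.; one-way ANOVA with Tukey post-hoc test.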

liver = settings: subchronic studies; ref Hassoun et al. 2010a; cited from earlier work
[5] = tested on: DNA single strand breaks in the livers of mice; assay: DNA single strand breaks; assay type: in vivo, B6C3F1 male mice; settings: for intercept of regression DNA-SSBs vs Dose / slope of regression DNA-SSBs vs Dose: DNA-SSBs as elution rate constant k; for slope of regression DNA-SSBs vs Dose: dose mg/kg/day; for effect on DNA SSB in livers: gavage daily for 13 weeks
Summary of the method: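 Male B6C3F1 mice (6/group) were gavaged daily for 13 weeks with test compound in distilled water (pH 7) and killed 24 hr after the last dose. Liver was homogenised 25% w/v in KCl/NaCl/spermine/spermidine/sucrose/EDTA/EGTA/Tris/PMSF/2-mercaptoethanol buffer and spun at 3000 g to get nuclei. These were lysed on 5 µm filters (2% SDS, 25 mM EDTA, pH 10.3, 20 min), then eluted at pH 12.3 into seven 3 ml fractions. DNA was read by diaminobenzoic acid fluorescence (436/521 nm). k = −2.3 × slope of log10 %DNA retained vs eluate volume.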

[6] = tested on: cytochrome c reduction in liver homogenates; settings: SOD added to assay mixture of liver homogenate; ref Hassoun and Dey, 2008; cited from earlier work

| Compound | slope of regression LP vs Dose [1] | effect on LP in livers [1] | intercept of regression LP vs Dose [1] [nmoles TBARS/mg protein] | slope of regression SA vs Dose [2] | effect on SA production in livers [2] | increase in liver/body weight ratio associated with hepatomegaly [3] [fold] | Liver/body weight ratio ([4]; DCA 7.5 mg/kg/day by gavage for 13 weeks) | Liver/body weight ratio ([4]; DCA 15 mg/kg/day by gavage for 13 weeks) | Liver/body weight ratio ([4]; DCA 30 mg/kg/day by gavage for 13 weeks) | threshold dose for hepatotoxicity (liver) [mg/kg/day] | intercept of regression DNA-SSBs vs Dose [5] | slope of regression DNA-SSBs vs Dose [5] | effect on DNA SSB in livers [5] | Liver/body weight ratio ([4]; TCA 12.5 mg/kg/day by gavage for 13 weeks) | Liver/body weight ratio ([4]; TCA 25 mg/kg/day by gavage for 13 weeks) | Liver/body weight ratio ([4]; TCA 50 mg/kg/day by gavage for 13 weeks) | inhibition of cytochrome c reduction [6] [%] |
| --- | --- | --- | --- | --- | --- | --- | --- | --- | --- | --- | --- | --- | --- | --- | --- | --- | --- |
| O=C(O)C(Cl)Cl [DCA, sodium dichloroacetate] | 0.2041 | dose-dependent increases | 1.185 | 0.1036 | dose-dependent increases | 1.3 | 0.054 ± 0.009 | 0.051 ± 0.002 | 0.053 ± 0.007 | 154 | 0.00215 | 0.000201 | dose-dependent increases |  |  |  |  |
| O=C(O)C(Cl)(Cl)Cl [TCA, sodium trichloroacetate] | 0.0631 | dose-dependent increases | 0.870 | 0.0237 | dose-dependent increases |  |  |  |  | 410 | 0.00152 | 0.000052 | dose-dependent increases | 0.057 ± 0.003 | 0.055 ± 0.005 | 0.049 ± 0.005 |  |
| superoxide dismutase [SOD] |  |  |  |  |  |  |  |  |  |  |  |  |  |  |  |  | 91.1 |
